Results gathered from unrelated publications.
Each line is one published result; the experiments were not run side by side.
Target: Focal adhesion kinase 1 (PTK2, Homo sapiens, UniProt Q05397)

Cn1cncc1[C@](O)(COc1ccc(C#N)cc1-c1ccc(OC(F)(F)F)cc1)c1ccc(C#N)cc1
remaining binding (cell-free assay; competition with immobilised ligand; 1 µM): 77%

Nc1ncc(-c2nc(N3CCOCC3)nc(N3CCOCC3)n2)c(C(F)F)n1
remaining binding (binding; competition with immobilised ligand; 10 µM): 100%

Cn1cc(-c2cccc(N3CCc4c(sc5c4CC(C)(C)C5)C3=O)c2CO)cc(Nc2ccncn2)c1=O
inhibition (enzyme activity; inhibitor; 1 µM): 3%

CC(C)(C)c1cc(C=C(C#N)C#N)cc(Br)c1O
remaining activity (enzyme activity; inhibitor; 0.5 µM): 107%

N#CC1(c2ccccn2)CCN(Cc2cc(C(=O)O)c(=O)n3ccccc23)CC1
remaining binding (cell-free assay; competition with immobilised ligand; 1 µM): 100%

Cc1nn(C)cc1-c1nc2c(N3CCN(Cc4ccc(Cl)cc4)CC3)c(Cl)cnc2[nH]1
remaining binding (binding; competition with immobilised ligand; 1 µM): 95%

COc1ncccc1-c1cnn2ccc(N3CCN(C(=O)OC(C)C)CC3)nc12
remaining binding (binding; competition with immobilised ligand; 1 µM): 97%

Cn1cc(-c2cc(F)cc(N3CCn4c(cc5c4CCCC5)C3=O)c2CO)cc(Nc2ccc(N3CCN(C4COC4)CC3)cn2)c1=O
inhibition (enzyme activity; inhibitor; 0.1 µM): 18%

C#Cc1n[nH]c2c(-c3cn(C(C)c4ccccn4)c(=O)[nH]c3=O)cc(F)cc12 (stereo not shown)
inhibition (enzyme activity; inhibitor; 1 µM): 5.6%

O=c1[nH]c2ccccc2n1C1CCN(Cc2ccc(-c3[nH]c4cc5ncnc5cc4nc3-c3ccccc3)cc2)CC1
remaining signal (cell-free assay; 0.5 µM): 108%
